According to ChEMBL document CHEMBL3580541, “Mebamamides A and B, Cyclic Lipopeptides Isolated from the Green Alga Derbesia marina” (J Nat Prod, 2015):
Active and inactive are the calls of the source. The calls are words filed in the database; no cut-off is given here.

Key:
HL-60 [1] = assay: Induction of cell adhesion in human HL60 cells at 100 uM measured upto 72 hrs by hemocytometry; assay type: functional, cell-based
Summary of the method: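 HL60 cells were seeded at 1 × 10^5 cells/well in 200 μL medium and given 100 μM compound; TPA at 16 nM served as comparator. Both fractions were counted by hemocytometer. Means ± SD of quadruplicate determinations.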

HL-60 [2] = assay: Induction of human HL60 cell differentiation into macrophages at 100 uM after 72 hrs by May-Giemsa staining based microscopy; assay type: functional
Summary of the method: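 Differentiation was judged by morphology. HL60 cells were seeded at 2 × 10^4 cells/well in 200 μL medium, treated 72 h with 100 μM compound or 16 nM TPA, washed once in PBS, stained with May−Giemsa and examined by light microscopy.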

HL-60 [3] = assay: Cytotoxicity against human HL60 cells at 100 uM after 72 hrs by Trypan blue dye exclusion assay; assay type: functional, cell-based
Summary of the method: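 HL60 cells were seeded at 1 × 10^5 cells/well in 24-well plates and exposed to 100 μM compound for 72 h. They were then stained with 0.8 mg/mL trypan blue. Viability was determined by counting stained (dead) cells.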

HeLa [4] = assay: Cytotoxicity against human HeLa cells at 100 uM after 72 hrs by Trypan blue dye exclusion assay; assay type: functional, cell-based; details: in the assay text read “MTT assay” for “Trypan blue dye exclusion assay”
Summary of the method: (§1)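 MTT read-out of proliferation. HeLa cells were grown in supplemented DMEM with 10% heat-inactivated FBS, seeded at 2 × 10^4 cells/well and cultured overnight. HL60 cells were grown in supplemented RPMI with 10% FBS and seeded at 1 × 10^5 cells/well. Compounds were added at 0.1−100 μM and incubated 72 h at 37 °C, 5% CO2.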

HL-60 [5] = assay: Induction of human HL60 cell phagocytotic activity at 100 uM after 48 hrs by trypan based fluorescent microscopy; assay type: functional
Summary of the method: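 Phagocytosis was run with a commercial kit. HL60 cells were seeded at 2 × 10^4 cells/well in 200 μL medium, given 20 μL FITC-conjugated latex bead suspension plus 100 μM compound or 16 nM TPA, incubated 48 h and examined by fluorescence microscopy.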

HeLa [6] = assay: Cytotoxicity against human HeLa cells after 72 hrs by Trypan blue dye exclusion assay; assay type: functional, cell-based; details: in the assay text read “MTT assay” for “Trypan blue dye exclusion assay”; summary of the method: as §1
HL-60 [7] = assay: Cytotoxicity against human HL60 cells after 72 hrs by Trypan blue dye exclusion assay; assay type: functional, cell-based; details: HL-60, 72 h, in the assay text read “MTT assay” for “Trypan blue dye exclusion assay”; summary of the method: as §1
HL-60 [8] = assay: Induction of human HL60 cell phagocytotic activity at 16 nM after 48 hrs by trypan based fluorescent microscopy; assay type: functional
Summary of the method: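 HL60 cells were seeded at 2 × 10^4 cells/well. FITC-conjugated latex beads and agent were added together, with TPA at 16 nM as the reference, and cells were incubated for 48 h. Uptake was assessed by fluorescence microscopy using a commercial phagocytosis kit run per the manufacturer's protocol.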

HL-60 [9] = assay: Induction of human HL60 cell differentiation into macrophages at 16 nM after 72 hrs by May-Giemsa staining based microscopy; assay type: functional
Summary of the method: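 HL60 cells were grown in RPMI with 10% heat-inactivated FBS, penicillin/streptomycin, amphotericin and L-glutamine at 37 °C in 5% CO2. They were seeded at 2 × 10^4 cells/well and treated for 72 h. Cells were washed once in PBS, stained with May–Giemsa, and examined by light microscopy for macrophage-like morphology.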

SMILES | Activity (HL-60 [1]) | Activity (HL-60 [2]) | growth inhibition (GI) (HL-60 [3]) | growth inhibition (GI) (HeLa [4]) | Activity (HL-60 [5]) | IC50 (HeLa [6]) | IC50 (HL-60 [7]) | Activity (HL-60 [8]) | Activity (HL-60 [9])
CC(C)C[C@H](NC(=O)[C@@H](CO)NC(=O)C[C@H](O)CCCC[C@H](O)C(C)C)C(=O)N1CCC[C@H]1C(=O)N[C@H](C)C(=O)N[C@@H]1C(=O)N[C@H](Cc2ccccc2)C(=O)N2CCC[C@H]2C(=O)N[C@H](CC(C)C)C(=O)N[C@@H](C(C)C)C(=O)O[C@@H]1C | Active | Active | inactive | inactive | Active |  |  |  | 
CC(=O)O[C@@H](CCCC[C@@H](O)CC(=O)N[C@H](CO)C(=O)N[C@@H](CC(C)C)C(=O)N1CCC[C@H]1C(=O)N[C@H](C)C(=O)N[C@@H]1C(=O)N[C@H](Cc2ccccc2)C(=O)N2CCC[C@H]2C(=O)N[C@H](CC(C)C)C(=O)N[C@@H](C(C)C)C(=O)O[C@@H]1C)C(C)C | inactive |  |  |  |  | 48 µM | 19 µM |  | 
CCCCCCCCCCCCCC(=O)O[C@@H]1[C@@H](C)[C@@]2(O)[C@@H](C=C(CO)C[C@]3(O)C(=O)C(C)=C[C@@H]23)[C@@H]2C(C)(C)[C@]12OC(C)=O |  |  |  |  |  |  |  | Active | Active
